The chains are these.
B1: Lanosterol 14-alpha demethylase (Homo sapiens) (protein)
chain: MAAAAGMLLLGLLQAGGSVLGQAMEKVTGGNLLSMLLIACAFTLSLVYLIRLAAGHLVQLPAGVKSPPYIFSPIPFLGHAIAFGKSPIEFLENAYEKYGPVFSFTMVGKTFTYLLGSDAAALLFNSKNEDLNAEDVYSRLTTPVFGKGVAYDVPNPVFLEQKKMLKSGLNIAHFKQHVSIIEKETKEYFESWGESGEKNVFEALSELIILTASHCLHGKEIRSQLNEKVAQLYADLDGGFSHAAWLLPGWLPLPSFRRRDRAHREIKDIFYKAIQKRRQSQEKIDDILQTLLDATYKDGRPLTDDEVAGMLIGLLLAGQHTSSTTSAWMGFFLARDKTLQKKCYLEQKTVCGENLPPLTYDQLKDLNLLDRCIKETLRLRPPIMIMMRMARTPQTVAGYTIPPGHQVCVSPTVNQRLKDSWVERLDFNPDRYLQDNPASGEKFAYVPFGAGRHRCIGENFAYVQIKTIWSTMLRLYEFDLIDGYFPTVNYTTMIHTPENPVIRYKRRSK

The target in the first data set is T1, Lanosterol 14-alpha demethylase (Homo sapiens, UniProt Q16850).
T1 sequence (Q16850 whole entry): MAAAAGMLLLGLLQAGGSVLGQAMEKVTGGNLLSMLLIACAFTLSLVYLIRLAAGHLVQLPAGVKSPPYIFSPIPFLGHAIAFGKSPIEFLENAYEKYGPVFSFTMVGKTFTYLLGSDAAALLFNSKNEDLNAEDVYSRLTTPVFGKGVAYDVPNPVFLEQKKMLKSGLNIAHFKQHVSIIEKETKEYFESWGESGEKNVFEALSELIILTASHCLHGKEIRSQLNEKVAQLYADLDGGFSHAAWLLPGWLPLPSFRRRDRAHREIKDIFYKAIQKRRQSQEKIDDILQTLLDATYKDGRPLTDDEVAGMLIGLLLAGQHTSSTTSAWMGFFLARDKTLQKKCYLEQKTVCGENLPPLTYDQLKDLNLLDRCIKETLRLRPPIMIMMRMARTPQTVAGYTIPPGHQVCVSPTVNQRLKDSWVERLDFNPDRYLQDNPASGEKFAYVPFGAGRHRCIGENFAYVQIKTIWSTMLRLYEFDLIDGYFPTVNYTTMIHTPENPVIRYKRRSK
Description: Inhibition of human CYP51 expressed in Topp 3 cells by lanosterol demethylase assay. Format: cell-based. In a few lines: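 0.5 ml phosphate buffer pH 7.4 with KCN, NADPH regenerating system, 60 min at 37 °C. Triene product extracted and quantified by chromatography (ergosterol internal standard). IC50 read from plot of % activity remaining vs concentration.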
With `c1ccc2[nH]cnc2c1` [BENZIMIDAZOLE], the IC50 (usually the concentration needed to halve the response being measured) was greater than 200 µM.

For `CCCCC/C=C\C/C=C\C/C=C\C/C=C\CCCC(=O)O` [ARACHIDONIC ACID], the IC50 is greater than 200 µM.

`O=C1C(CC[S+]([O-])c2ccccc2)C(=O)N(c2ccccc2)N1c1ccccc1` (stereo not given) [SULFINPYRAZONE]: the IC50 is greater than 200 µM.

Regarding `C[C@]12CC[C@H]3[C@@H](CCC4=CC(=O)CC[C@@]43C)[C@@H]1CC[C@@H]2O` [TESTOSTERONE], half-maximal inhibition (IC50) required 50 µM.

In the case of `CC(=O)[C@H]1CC[C@H]2[C@@H]3CC=C4C[C@@H](O)CC[C@]4(C)[C@H]3CC[C@]12C` [PREGNENOLONE], the half-inhibitory concentration (IC50) is greater than 200 µM.

Molecule `O=C(N[C@H](Cc1ccccc1)C(=O)N1CCC(O)CC1)c1cc2cc(Cl)ccc2[nH]1` gave an IC50 of 100 µM.

In the case of `COC1=CC(=O)C[C@@H](C)[C@]12Oc1c(Cl)c(OC)cc(OC)c1C2=O` [GRISEOFULVIN], half-maximal inhibition (IC50) required 50 µM.

`Clc1ccccc1C(c1ccccc1)(c1ccccc1)n1ccnc1` [CLOTRIMAZOLE] came in with a half-inhibitory concentration (IC50) of 0.13 µM.

The molecule `Cn1cc[nH]c1=S` [METHIMAZOLE] displayed an IC50 greater than 200 µM.

In the case of `Clc1ccc(C2(Cn3cncn3)OCCO2)c(Cl)c1` [AZACONAZOLE], the IC50 was greater than 10 µM.

In turn, `O=C(NC(Cc1ccccc1)C(=O)O)c1cc2cc(Cl)ccc2[nH]1` (stereo not given) yielded an IC50 greater than 200 µM.

`c1ccc(-c2ccc(C(c3ccccc3)n3ccnc3)cc2)cc1` (stereo not given) [BIFONAZOLE] displayed a 50% inhibitory concentration (IC50) of 0.342 µM.

Consider `Cc1ncc([N+](=O)[O-])n1CCO` [METRONIDAZOLE], for which the half-maximal inhibitory concentration (IC50) was greater than 200 µM.

With `O=C(N[C@@H](Cc1ccccc1)C(=O)N1CCC(O)CC1)c1cc2ccccc2[nH]1`, the 50% inhibitory concentration (IC50) was found to be 0.91 µM.

`CC(=O)[C@H]1CC[C@H]2[C@@H]3CCC4=CC(=O)CC[C@]4(C)[C@H]3CC[C@]12C` [PROGESTERONE] gave an IC50 greater than 200 µM.

Molecule `O=C(N[C@@H](Cc1ccc(F)cc1)C(=O)N1CCC(O)CC1)c1cc2cc(Cl)ccc2[nH]1` registered an IC50 of 4 µM.

Molecule `O=C(N[C@@H](Cc1ccccc1)C(=O)N1CCC(O)CC1)c1cc2cc(Cl)ccc2[nH]1` gave a half-maximal inhibitory concentration (IC50) of 3.1 µM.

As to `Cc1cccc(N(C)C(=S)Oc2ccc3ccccc3c2)c1` [TOLNAFTATE], inhibition was half-maximal at 50 µM (IC50).

As to `CCCCNC(=O)NS(=O)(=O)c1ccc(C)cc1` [TOLBUTAMIDE], the IC50 was greater than 200 µM.

In turn, `O=C(N[C@@H](Cc1ccc(O)cc1)C(=O)N1CCC(O)CC1)c1cc2cc(Cl)ccc2[nH]1` returned a 50% inhibitory concentration (IC50) of 2.5 µM.

In the case of `Clc1ccc(COC(Cn2ccnc2)c2ccc(Cl)cc2Cl)cc1` (stereo not given) [ECONAZOLE], the IC50 amounted to 0.05 µM.

`Clc1ccc(COC(Cn2ccnc2)c2ccc(Cl)cc2Cl)c(Cl)c1` (stereo not given) [MICONAZOLE] had a half-inhibitory concentration (IC50) of 0.2 µM.

With `CC(C)CCC[C@@H](C)[C@H]1CC[C@H]2[C@@H]3CC=C4C[C@@H](O)CC[C@]4(C)[C@H]3CC[C@]12C` [CHOLESTEROL], the IC50 was greater than 200 µM.

On to `O=C(N[C@@H](Cc1ccc(Cl)cc1)C(=O)N1CCC(O)CC1)c1cc2cc(Cl)ccc2[nH]1`, for which it took 9.7 µM to reach half-maximal inhibition (IC50).

Turning to `CC(C)N1CCN(c2ccc(OC[C@H]3CO[C@](Cn4cncn4)(c4ccc(Cl)cc4Cl)O3)cc2)CC1` [TERCONAZOLE], inhibition was half-maximal at 3 µM (IC50).

As to `CCC(C)n1ncn(-c2ccc(N3CCN(c4ccc(OCC5COC(Cn6cncn6)(c6ccc(Cl)cc6Cl)O5)cc4)CC3)cc2)c1=O` (stereo not given) [ITRACONAZOLE], the 50% inhibitory concentration (IC50) was found to be 3.6 µM.

Regarding `CCCNC(=O)NS(=O)(=O)c1ccc(Cl)cc1` [CHLORPROPAMIDE], the 50% inhibitory concentration (IC50) is greater than 200 µM.

`O=C(N[C@@H](Cc1c[nH]cn1)C(=O)N1CCC(O)CC1)c1cc2cc(Cl)ccc2[nH]1` had a concentration for half-maximal inhibition (IC50) of 1.3 µM.

Turning to `OC(c1ccccc1)(c1cncnc1)c1ccc(Cl)cc1Cl` (stereo not given) [TRIARIMOL], the half-inhibitory concentration (IC50) is greater than 10 µM.

Consider `O=C(N[C@@H](Cc1cccnc1)C(=O)N1CCC(O)CC1)c1cc2cc(Cl)ccc2[nH]1`, for which the concentration for half-maximal inhibition (IC50) is 26 µM.

For `O=C(NC(Cc1ccccc1)C(=O)N1CCC(O)CC1)c1ccc[nH]1` (stereo not given), the IC50 is greater than 200 µM.

For the molecule `COc1ccc(C[C@H](NC(=O)c2cc3cc(Cl)ccc3[nH]2)C(=O)N2CCC(O)CC2)cc1`, the midpoint of inhibition, the IC50, lay at 4.5 µM.

For `O=C(N[C@@H](Cc1ccccc1Cl)C(=O)N1CCC(O)CC1)c1cc2cc(Cl)ccc2[nH]1` [ANALOGUE A], the concentration for half-maximal inhibition (IC50) was 0.3 µM.

In turn, `CO[C@H]1/C=C/O[C@@]2(C)Oc3c(C)c(O)c4c(O)c(c(/C=N/N5CCN(C)CC5)c(O)c4c3C2=O)NC(=O)/C(C)=C\C=C\[C@H](C)[C@H](O)[C@@H](C)[C@@H](O)[C@@H](C)[C@H](OC(C)=O)[C@@H]1C` [RIFAMPIN] showed a half-inhibitory concentration (IC50) of 30 µM.

`O=C(N[C@@H](Cc1ccccc1F)C(=O)N1CCC(O)CC1)c1cc2cc(Cl)ccc2[nH]1` came in with a half-inhibitory concentration (IC50) of 0.8 µM.

On to `CCCCC/C=C\C/C=C\C/C=C\C/C=C\CCCC(=O)NCCO` [ANANDAMIDE], for which the concentration for half-maximal inhibition (IC50) is greater than 200 µM.

The molecule `O=C(N[C@@H](Cc1ccccc1)C(=O)N1CCC(O)CC1)c1cc2cc(F)ccc2[nH]1` had an IC50 of 75 µM.

`CC[C@H]1OC(=O)[C@H](C)[C@@H](O[C@H]2C[C@@](C)(OC)[C@@H](O)[C@H](C)O2)[C@H](C)[C@@H](O[C@@H]2O[C@H](C)C[C@H](N(C)C)[C@H]2O)[C@](C)(O)C[C@@H](C)C(=O)[C@H](C)[C@@H](O)[C@]1(C)O` [ERYTHROMYCIN] registered an IC50 greater than 200 µM.

Regarding `O=C(NC1(C(=O)N2CCC(O)CC2)CCCC1)c1cc2cc(Cl)ccc2[nH]1`, the IC50 turned out to be 100 µM.

The molecule `O=C(N[C@@H](Cc1ccccc1)C(=O)N1CCC(O)CC1)c1cc2c([nH]1)CCCC2` displayed a half-maximal inhibitory concentration (IC50) greater than 200 µM.

`CC[C@H](C)C(=O)O[C@H]1C[C@@H](C)C=C2C=C[C@H](C)[C@H](CC[C@@H]3C[C@@H](O)CC(=O)O3)[C@H]21` [LOVASTATIN]: the IC50 was greater than 200 µM.

Consider `Nc1ccc(S(=O)(=O)Nc2ccnn2-c2ccccc2)cc1` [SULFAPHENAZOLE], for which the concentration for half-maximal inhibition (IC50) is greater than 200 µM.

`CC(=O)N1CCN(c2ccc(OC[C@H]3CO[C@](Cn4ccnc4)(c4ccc(Cl)cc4Cl)O3)cc2)CC1` [KETOCONAZOLE]: the IC50 was 0.19 µM.

For the next data set, the target named is T1, Lanosterol 14-alpha demethylase. In words: Binding affinity to human CYP51.
As for `CC(=O)N1CCN(c2ccc(OC[C@H]3CO[C@](Cn4ccnc4)(c4ccc(Cl)cc4Cl)O3)cc2)CC1` [KETOCONAZOLE], the Kd (usually the free concentration of one partner at which half of the binding sites on the other are occupied at equilibrium, for simple one-to-one binding) came out at 8 µM.

Substrate in a further data set: CC(C)=CCC[C@@H](C)[C@H]1CC[C@@]2(C)C3=C(CC[C@]12C)[C@@]1(C)CC[C@H](O)C(C)(C)[C@@H]1CC3
Description: Binding affinity to human reconstituted CYP51.
B1: the Km (in general, the substrate concentration at which the rate is half of its maximum) was 30 µM.

Source of the values: ChEMBL document CHEMBL1143822, “Three-dimensional quantitative structure-activity relationship analysis of human CYP51 inhibitors” (Drug Metab Dispos, 2007).
